Measurements taken from ChEMBL document CHEMBL1641573, “3-[(Imidazolidin-2-yl)imino]indazole ligands with selectivity for the α(2)-adrenoceptor compared to the imidazoline I(1) receptor” (Bioorg Med Chem, 2011).

Columns and labels:
[1] = organism: Rattus norvegicus; experiment: Selectivity ratio of IC50 for imidazoline I1 receptor in Sprague-Dawley rat kidney membrane to Ki for alpha2 adrenergic receptor in Sprague-Dawley rat brain membrane; assay type: cell membranes
[2] = test system: Rattus norvegicus; experiment: Cardioprotectant activity in Wistar rat assessed as change in mean arterial pressure at 0.1 mg/kg, iv; assay type: functional, Artery
[3] = test system: Rattus norvegicus; experiment: Cardioprotectant activity in Wistar rat assessed as change in heart rate at 0.1 mg/kg, iv; assay type: functional
[4] = target: T1, Adrenergic receptor alpha-2 (Rattus norvegicus, UniProt P22086+P19328+P22909); experiment: Displacement of [3H]RX821002 from alpha2 adrenergic receptor in Sprague-Dawley rat brain membrane after 45 mins by liquid scintillation counting; assay type: cell membranes
T1 sequence (P22086 whole entry): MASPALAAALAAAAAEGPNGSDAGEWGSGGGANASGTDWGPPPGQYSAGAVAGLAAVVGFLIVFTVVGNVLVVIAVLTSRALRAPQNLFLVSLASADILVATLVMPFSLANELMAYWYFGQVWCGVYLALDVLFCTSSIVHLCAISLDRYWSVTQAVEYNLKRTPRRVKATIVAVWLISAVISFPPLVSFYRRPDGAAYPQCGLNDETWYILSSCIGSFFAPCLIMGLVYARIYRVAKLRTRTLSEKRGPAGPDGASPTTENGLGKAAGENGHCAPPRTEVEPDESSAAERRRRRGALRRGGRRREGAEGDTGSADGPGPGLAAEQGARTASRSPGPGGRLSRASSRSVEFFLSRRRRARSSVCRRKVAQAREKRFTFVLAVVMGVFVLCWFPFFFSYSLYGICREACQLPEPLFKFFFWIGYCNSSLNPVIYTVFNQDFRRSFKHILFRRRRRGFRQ
T1 sequence (P19328 whole entry): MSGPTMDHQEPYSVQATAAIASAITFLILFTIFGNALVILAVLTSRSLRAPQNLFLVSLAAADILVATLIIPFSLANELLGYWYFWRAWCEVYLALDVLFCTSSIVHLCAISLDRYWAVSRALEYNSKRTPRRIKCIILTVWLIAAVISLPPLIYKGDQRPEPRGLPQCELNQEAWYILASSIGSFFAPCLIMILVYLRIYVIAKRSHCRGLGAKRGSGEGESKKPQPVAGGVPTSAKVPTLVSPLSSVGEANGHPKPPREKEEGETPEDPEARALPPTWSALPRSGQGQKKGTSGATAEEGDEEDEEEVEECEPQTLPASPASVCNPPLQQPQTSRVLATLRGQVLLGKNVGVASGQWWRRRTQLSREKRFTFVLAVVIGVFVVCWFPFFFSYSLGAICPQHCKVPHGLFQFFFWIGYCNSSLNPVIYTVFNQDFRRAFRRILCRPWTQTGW
T1 sequence (P22909 whole entry): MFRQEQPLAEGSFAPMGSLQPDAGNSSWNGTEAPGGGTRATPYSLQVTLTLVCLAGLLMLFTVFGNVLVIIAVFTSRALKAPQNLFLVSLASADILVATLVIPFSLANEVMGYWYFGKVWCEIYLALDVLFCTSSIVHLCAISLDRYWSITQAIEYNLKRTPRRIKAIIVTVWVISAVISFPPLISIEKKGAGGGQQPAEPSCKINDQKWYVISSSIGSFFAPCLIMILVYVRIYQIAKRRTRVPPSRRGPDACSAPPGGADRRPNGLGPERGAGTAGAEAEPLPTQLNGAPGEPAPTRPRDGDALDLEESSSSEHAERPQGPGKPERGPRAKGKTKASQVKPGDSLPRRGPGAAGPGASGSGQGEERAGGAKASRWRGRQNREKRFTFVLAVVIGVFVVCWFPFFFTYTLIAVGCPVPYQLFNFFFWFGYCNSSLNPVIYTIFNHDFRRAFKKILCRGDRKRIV
How it was run: (§1)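 Crude P2 brain membranes from male Sprague–Dawley rats (0.2–0.3 mg protein) incubated with 11 concentrations (0.01 nM–100 µM) and 1 nM of [3H]2BFI (I2), [3H]prazosin (α1) or [3H]RX821002 (α2), at room temperature in triplicate. Non-specific binding: BU224, phenylephrine or rauwolscine. Filtration, scintillation counting, Ki by Cheng–Prusoff from 3–4 experiments.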

[5] = target: T2, Alpha-2A adrenergic receptor (Homo sapiens, UniProt P08913); experiment: Agonist activity at human recombinant alpha2A adrenergic receptor expressed in CHO cells assessed as induction of [35S]GTPgammaS binding after 60 mins by scintillation counting; assay type: functional, cell-based
T2 sequence (P08913 whole entry): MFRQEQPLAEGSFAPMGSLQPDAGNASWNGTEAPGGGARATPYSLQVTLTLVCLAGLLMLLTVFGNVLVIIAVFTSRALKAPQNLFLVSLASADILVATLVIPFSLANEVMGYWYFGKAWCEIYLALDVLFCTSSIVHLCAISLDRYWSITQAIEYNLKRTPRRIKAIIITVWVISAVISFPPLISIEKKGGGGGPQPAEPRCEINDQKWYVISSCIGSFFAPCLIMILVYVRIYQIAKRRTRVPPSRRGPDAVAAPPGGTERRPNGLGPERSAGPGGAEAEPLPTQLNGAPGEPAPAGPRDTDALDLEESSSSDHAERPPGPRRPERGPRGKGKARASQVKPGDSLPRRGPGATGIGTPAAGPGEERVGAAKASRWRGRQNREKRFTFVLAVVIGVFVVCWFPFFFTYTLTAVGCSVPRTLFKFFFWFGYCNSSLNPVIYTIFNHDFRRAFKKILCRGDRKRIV
How it was run: (§2)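 Membranes from CHO-K1 cells expressing human α2A-adrenoceptor, in Tris buffer pH 7.4 with 10 µM GDP, 5 mM MgCl2 and 150 mM NaCl; 5 µg protein preincubated with agonist 30 min at 37 °C, then 0.1 nM [35S]GTPγS for 60 min at 37 °C. Filtration and scintillation counting, duplicates, at least three repeats.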

[6] = test system: Rattus norvegicus; experiment: Cardioprotectant activity in Wistar rat assessed as change in heart rate at 0.01 mg/kg, iv; assay type: functional
[7] = test system: Rattus norvegicus; experiment: Cardioprotectant activity in Wistar rat assessed as change in mean arterial pressure at 0.01 mg/kg, iv; assay type: functional, Artery
[8] = target: T3, Alpha-2A adrenergic receptor (Homo sapiens) (UniProt P08913); experiment: Agonist activity at human recombinant alpha2A adrenergic receptor expressed in CHO cells assessed as induction of [35S]GTPgammaS binding after 60 mins by scintillation counting relative to noradrenaline; assay type: functional, cell-based
T3 sequence (whole entry): T2 sequence (P08913 whole entry)
How it was run: as §2, with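 “repeats. Curve fit gave EC50 and intrinsic activity as % of noradrenaline.” for “repeats.”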

[9] = test system: Rattus norvegicus; experiment: Cardioprotectant activity in Wistar rat assessed as change in heart rate at 1 mg/kg, iv; assay type: functional
[10] = test system: Rattus norvegicus; experiment: Cardioprotectant activity in Wistar rat assessed as change in mean arterial pressure at 1 mg/kg, iv; assay type: functional, Artery
[11] = target: T4, Adrenergic receptor alpha-1 (Rattus norvegicus, UniProt P15823+P23944+P43140); experiment: Displacement of [3H]prazosin from alpha1 adrenergic receptor in Sprague-Dawley rat brain membrane after 45 mins by liquid scintillation counting; assay type: cell membranes; how it was run: as §1
T4 sequence (P15823 whole entry): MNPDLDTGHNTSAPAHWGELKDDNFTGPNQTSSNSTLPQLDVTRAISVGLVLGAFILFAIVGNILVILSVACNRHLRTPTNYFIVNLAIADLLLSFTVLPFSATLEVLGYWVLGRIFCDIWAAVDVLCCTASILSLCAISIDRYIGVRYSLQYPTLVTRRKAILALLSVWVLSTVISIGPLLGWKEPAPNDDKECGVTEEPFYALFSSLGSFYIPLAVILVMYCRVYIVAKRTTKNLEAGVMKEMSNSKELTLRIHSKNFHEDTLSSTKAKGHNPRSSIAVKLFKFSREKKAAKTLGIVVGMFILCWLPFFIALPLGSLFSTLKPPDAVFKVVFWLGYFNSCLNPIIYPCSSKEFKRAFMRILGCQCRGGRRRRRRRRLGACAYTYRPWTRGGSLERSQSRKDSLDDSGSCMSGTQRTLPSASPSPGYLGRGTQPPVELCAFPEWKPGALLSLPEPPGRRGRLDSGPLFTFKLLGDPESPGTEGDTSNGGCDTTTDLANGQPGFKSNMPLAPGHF
T4 sequence (P23944 whole entry): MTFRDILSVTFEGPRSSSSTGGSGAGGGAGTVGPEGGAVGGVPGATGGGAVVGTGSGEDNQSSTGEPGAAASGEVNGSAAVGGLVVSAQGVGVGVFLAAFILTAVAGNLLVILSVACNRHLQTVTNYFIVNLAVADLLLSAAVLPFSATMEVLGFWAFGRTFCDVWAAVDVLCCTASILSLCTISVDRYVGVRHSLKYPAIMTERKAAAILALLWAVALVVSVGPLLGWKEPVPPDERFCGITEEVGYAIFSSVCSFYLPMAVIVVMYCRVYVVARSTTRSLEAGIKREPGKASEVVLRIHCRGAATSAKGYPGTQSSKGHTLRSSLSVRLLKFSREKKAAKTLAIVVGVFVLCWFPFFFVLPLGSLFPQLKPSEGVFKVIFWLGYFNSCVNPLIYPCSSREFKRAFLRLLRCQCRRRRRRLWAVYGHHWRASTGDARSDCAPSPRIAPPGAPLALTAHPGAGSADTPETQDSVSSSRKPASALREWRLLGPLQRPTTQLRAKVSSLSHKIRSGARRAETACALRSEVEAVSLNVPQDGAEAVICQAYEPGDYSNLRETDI
T4 sequence (P43140 whole entry): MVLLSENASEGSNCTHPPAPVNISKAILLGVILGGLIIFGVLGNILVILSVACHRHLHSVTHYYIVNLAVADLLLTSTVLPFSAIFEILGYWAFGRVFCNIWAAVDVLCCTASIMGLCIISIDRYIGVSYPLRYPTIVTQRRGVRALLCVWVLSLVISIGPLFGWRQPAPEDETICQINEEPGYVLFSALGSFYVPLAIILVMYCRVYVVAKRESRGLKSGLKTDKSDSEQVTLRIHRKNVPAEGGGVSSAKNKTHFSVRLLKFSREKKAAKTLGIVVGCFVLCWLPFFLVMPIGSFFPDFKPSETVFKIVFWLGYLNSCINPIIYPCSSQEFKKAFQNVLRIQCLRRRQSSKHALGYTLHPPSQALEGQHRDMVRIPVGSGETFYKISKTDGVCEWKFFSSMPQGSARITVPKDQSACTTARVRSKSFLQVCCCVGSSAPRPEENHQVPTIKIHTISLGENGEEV

[12] = target: Nischarin (Rattus norvegicus, UniProt Q4G017); experiment: Displacement of [3H]clonidine from imidazoline I1 receptor in Sprague-Dawley rat kidney membrane after 45 mins by liquid scintillation counting; assay type: cell membranes
Sequence of Nischarin (Q4G017 whole entry): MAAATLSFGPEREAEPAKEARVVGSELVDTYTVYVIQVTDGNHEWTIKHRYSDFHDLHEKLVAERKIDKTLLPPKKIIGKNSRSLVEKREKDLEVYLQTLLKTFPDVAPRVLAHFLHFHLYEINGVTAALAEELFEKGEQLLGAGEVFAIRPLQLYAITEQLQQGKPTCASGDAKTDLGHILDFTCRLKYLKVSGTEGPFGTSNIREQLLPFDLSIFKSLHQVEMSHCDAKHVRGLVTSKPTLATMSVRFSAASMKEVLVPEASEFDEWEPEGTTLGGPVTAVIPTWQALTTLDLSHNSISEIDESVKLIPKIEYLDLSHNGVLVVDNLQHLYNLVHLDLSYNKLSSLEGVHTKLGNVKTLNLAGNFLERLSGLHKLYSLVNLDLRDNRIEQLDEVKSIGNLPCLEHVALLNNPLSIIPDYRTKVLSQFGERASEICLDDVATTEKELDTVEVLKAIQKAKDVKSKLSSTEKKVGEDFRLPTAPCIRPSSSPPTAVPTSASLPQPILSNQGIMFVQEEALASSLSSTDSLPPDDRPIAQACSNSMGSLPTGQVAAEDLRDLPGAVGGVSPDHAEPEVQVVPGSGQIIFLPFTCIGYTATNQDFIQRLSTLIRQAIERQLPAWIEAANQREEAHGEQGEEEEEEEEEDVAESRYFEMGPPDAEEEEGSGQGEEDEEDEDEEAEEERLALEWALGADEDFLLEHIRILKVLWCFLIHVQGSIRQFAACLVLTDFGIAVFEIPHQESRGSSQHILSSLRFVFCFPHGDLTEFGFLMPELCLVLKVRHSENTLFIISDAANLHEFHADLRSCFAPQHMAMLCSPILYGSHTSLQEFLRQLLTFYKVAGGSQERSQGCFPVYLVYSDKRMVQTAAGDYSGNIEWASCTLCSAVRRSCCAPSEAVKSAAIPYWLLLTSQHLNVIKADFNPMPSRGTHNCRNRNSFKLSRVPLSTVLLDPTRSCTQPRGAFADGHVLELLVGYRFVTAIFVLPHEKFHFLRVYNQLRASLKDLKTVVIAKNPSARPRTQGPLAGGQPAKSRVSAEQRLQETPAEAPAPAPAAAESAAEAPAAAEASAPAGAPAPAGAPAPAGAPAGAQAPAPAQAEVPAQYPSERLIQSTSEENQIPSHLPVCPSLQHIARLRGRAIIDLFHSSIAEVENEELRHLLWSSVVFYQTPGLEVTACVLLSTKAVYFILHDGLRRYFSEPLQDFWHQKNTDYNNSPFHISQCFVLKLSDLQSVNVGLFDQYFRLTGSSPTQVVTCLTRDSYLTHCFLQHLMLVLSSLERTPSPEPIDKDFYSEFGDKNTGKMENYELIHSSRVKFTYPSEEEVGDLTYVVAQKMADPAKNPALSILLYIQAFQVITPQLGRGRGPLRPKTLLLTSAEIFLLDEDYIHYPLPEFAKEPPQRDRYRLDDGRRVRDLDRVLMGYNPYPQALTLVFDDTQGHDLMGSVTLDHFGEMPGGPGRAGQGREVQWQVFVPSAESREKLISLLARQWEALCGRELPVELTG
How it was run: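 Specific binding defined by 10 µM rilmenidine. 11 test concentrations, 50 mM Tris-HCl pH 7.4, room temperature 45 min. Filtration through PEI-soaked glass-fibre filters, scintillation counting, IC50 by curve fitting.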

SMILES | Ratio [1] | Activity [2] | Activity [3] | Ki [4] | EC50 [5] | Activity [6] | Activity [7] | Intrinsic activity [8] | Activity [9] | Activity [10] | Ki [11] | IC50 [12]
Cl.Clc1cccc2c(N=C3NCCN3)n[nH]c12 | 30 | -21.7 mmHg | -92 bpm | 133 nM | 73 nM | -35 bpm | -12.2 mmHg | 66% | -117 bpm | -37.2 mmHg | 684 nM | 4010 nM
Cl.Clc1cccc2[nH]nc(N=C3NCCN3)c12 | 115 | -10.8 mmHg | -40 bpm | 15.9 nM | 240 nM | -37 bpm | -10.8 mmHg | 13% | -68 bpm | -23.6 mmHg | 69.3 nM | 1840 nM
Cc1ccc2[nH]nc(N=C3NCCN3)c2c1.Cl | 2 | – | – | 11400 nM | – | – | – | – | – | – | 29000 nM | 21200 nM
Cl.Clc1ccc2c(N=C3NCCN3)n[nH]c2c1 | 4 | – | – | 502 nM | – | – | – | – | – | – | 386 nM | 2010 nM
Cc1cccc([C@H](C)c2c[nH]cn2)c1C | – | – | – | – | – | – | – | 60% | – | – | – | –
Cc1ccc2c(N=C3NCCN3)n[nH]c2c1.Cl | 94.3 | – | – | 176 nM | – | – | – | – | – | – | 508 nM | 16600 nM
Brc1cccc2[nH]nc(N=C3NCCN3)c12.Cl | 1 | – | – | 6420 nM | – | – | – | – | – | – | 984 nM | 7560 nM
COc1ccc2[nH]nc(N=C3NCCN3)c2c1.Cl | > 68 | – | – | 1460 nM | – | – | – | – | – | – | 244 nM | > 100000 nM
Clc1cccc2c1cnn2N=C1NCCN1 | – | – | – | – | 180 nM | – | – | 62% | – | – | – | –
COc1cccc2[nH]nc(N=C3NCCN3)c12.Cl | 34 | – | – | 748 nM | – | – | – | – | – | – | 196 nM | 25600 nM
Cl.c1ccc2c(N=C3NCCN3)n[nH]c2c1 | 82 | – | – | 39.4 nM | 82 nM | – | – | 55% | – | – | – | 3220 nM
Cc1cccc2[nH]nc(N=C3NCCN3)c12.Cl | 690 | -53.5 mmHg | -132 bpm | 22.6 nM | 14 nM | -43 bpm | -17.1 mmHg | 40% | -155 bpm | -22 mmHg | 46.5 nM | 32500 nM
Cl.Clc1ccc2[nH]nc(N=C3NCCN3)c2c1 | > 9.4 | – | – | 10600 nM | – | – | – | – | – | – | 121 nM | > 100000 nM
c1ccc2c(c1)cnn2N=C1NCCN1 [MARSANIDINE] | – | – | – | – | 160 nM | – | – | 18% | – | – | – | –
Cc1cccc2cnn(N=C3NCCN3)c12 | – | – | – | – | 37 nM | – | – | 32% | – | – | – | –
Clc1cccc2cnn(N=C3NCCN3)c12 | – | – | – | – | 15 nM | – | – | 48% | – | – | – | –
